In ChEMBL document CHEMBL3392957, “The discovery of 1,2,3,9b-tetrahydro-5H-imidazo[2,1-a]isoindol-5-ones as a new class of respiratory syncytial virus (RSV) fusion inhibitors. Part 1” (Bioorg Med Chem Lett, 2015):
Converted amounts (≈) assume the structure as drawn.

Key:
[1] = Cytotoxicity against human Hep2 cells after 5 days by MTT assay; format: cell-based, HEp-2
How it was run: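 Uninfected HEp2 cells (1.0 × 10⁴/well) with serially diluted compound, 5 days at 37 °C in 5% CO₂; viability by MTT (1 mg/ml, 2 h), isopropanol, absorbance 540 nm; CC₅₀ by non-linear regression.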

[2] = test system: Respiratory syncytial virus; assay: Antiviral activity against Respiratory syncytial virus A2 infected in human Hep2 cells assessed as inhibition of virus-induced cytopathicity after 5 days by MTT assay; format: functional, organism-based; details: A2, HEp-2, 120 h
How it was run: (§1)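 HEp2 cells (1.0 × 10⁴/well) infected at low moi (e.g. RSV A2 at moi 0.01) and added to serially diluted compound; 5 days at 37 °C, 5% CO₂. CPE read by MTT (1 mg/ml, 2 h, 37 °C), isopropanol, absorbance 540 nm; EC₅₀ by non-linear regression. SD given where n > 2.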

[3] = Apparent volume of distribution in Sprague-Dawley rat at 2.0 mg/kg, iv in 0.1 M capsitol and 10 to 12.5 % DMSO; details: in vivo, read-out: Vz
[4] = Lipophilicity, log D of the compound in octanol saturated mobile phase at pH 7.4 by chromatographic method; format: physicochemical
How it was run: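 Effective logD determined chromatographically on a SUPELCOSIL LC-ABZ column with octanol-saturated mobile phase, pH 7.4.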

[5] = test system: Respiratory syncytial virus; assay: Antiviral activity against wild-type Respiratory syncytial virus A Long infected in human Hep2 cells assessed as inhibition of virus-induced cytopathicity after 5 days by MTT assay; format: functional, organism-based; details: HEp-2, 120 h; how it was run: as §1
[6] = Kinetic solubility of the compound at pH 6.5 by nephelometry; format: physicochemical; details: buffer, read-out: Kinetic_solubility
How it was run: (§2)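 Kinetic solubility by nephelometry, at pH 2 and pH 6.5; reported as a range in μg/mL.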

[7] = test system: Respiratory syncytial virus; assay: Antiviral activity against Respiratory syncytial virus B1 infected in human Hep2 cells assessed as inhibition of virus-induced cytopathicity after 5 days by MTT assay; format: functional, organism-based; details: B1, HEp-2, 120 h; how it was run: as §1
[8] = Elimination half life in Sprague-Dawley rat at 2.0 mg/kg, iv in 0.1 M capsitol and 10 to 12.5 % DMSO; details: in vivo, read-out: beta t1/2
[9] = Oral bioavailability in Sprague-Dawley rat at 19 mg/kg as suspension with hydroxypropylmethylcellulose; format: ADME, organism-based; details: in vivo
How it was run: (§3)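 Male Sprague-Dawley rats, n = 2, given a single oral dose. Plasma pharmacokinetics were analysed for Cmax (µM), terminal half-life (hr) and oral bioavailability F (%). The oral bioavailability estimate draws on a separate intravenous arm, also with n = 2 rats.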

[10] = Elimination half life in Sprague-Dawley rat at 19 mg/kg, po as suspension with hydroxypropylmethylcellulose; format: ADME, organism-based; set-up: dose 19 mg/kg, route oral; details: in vivo, read-out: beta t1/2; how it was run: as §3
[11] = Cmax in Sprague-Dawley rat at 19 mg/kg, po as suspension with hydroxypropylmethylcellulose; format: ADME, organism-based; set-up: dose 19 mg/kg, route oral; details: in vivo; how it was run: as §3
[12] = Kinetic solubility of the compound at pH 2 by nephelometry; format: physicochemical; details: buffer, read-out: Kinetic_solubility; how it was run: as §2
[13] = Total clearance in Sprague-Dawley rat at 2.0 mg/kg, iv in 0.1 M capsitol and 10 to 12.5 % DMSO; details: in vivo
[14] = test system: Respiratory syncytial virus; assay: Antiviral activity against Respiratory syncytial virus A2 infected in human Hep2 cells assessed as inhibition of virus-induced cytopathicity after 5 days by MTT assay relative to alpha-1-acid glycoprotein; format: functional, HEp-2
How it was run: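 RSV A2 CPE assay in HEp2 cells (moi 0.01, 5 days, 37 °C, MTT read-out at 540 nm) run with alpha-1-acid glycoprotein at 1.5 mg/mL; result expressed as fold shift in EC₅₀ versus the assay without AAG.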

[15] = Plasma protein binding in rat; format: ADME, cell-free; details: read-out: PPB (converted)

Structure (SMILES): NC(=O)COc1ccc(C23c4ccccc4C(=O)N2CCN3C(=O)c2ccc(F)cc2)cc1 (racemic)
- CC50 at 120 h [1]: 11 µM
- EC50 [2]: 1 µM

Structure (SMILES): CC(=O)COc1ccc(C23c4ccccc4C(=O)N2CCN3C(=O)c2ccc(F)cc2)cc1 (racemic)
- CC50 at 120 h [1]: > 16 µM
- EC50 [2]: 0.86 µM

Structure (SMILES): O=C(c1ccc(F)cc1)N1CCN2C(=O)c3ccccc3C12c1cccc(Cl)c1 (racemic)
- CC50 at 120 h [1]: > 18 µM
- EC50 [2]: 0.19 µM

Structure (SMILES): N#CCOc1cccc(C23c4ccccc4C(=O)N2CCN3C(=O)c2ccc(F)cc2)c1 (racemic)
- CC50 at 120 h [1]: > 17 µM
- EC50 [2]: 3.4 µM

Structure (SMILES): COCCOc1cccc(C23c4ccccc4C(=O)N2CCN3C(=O)c2ccc(F)cc2)c1 (racemic)
- CC50 at 120 h [1]: > 16 µM
- EC50 [2]: > 16 µM

Structure (SMILES): O=C1c2ccccc2C2(c3ccc(Cl)cc3)N1CCN2c1ccccc1 (racemic)
- CC50 at 120 h [1]: > 20 µM
- EC50 [2]: > 20 µM

Structure (SMILES): O=C1c2ccccc2C2(c3ccc(Cl)cc3)N(Cc3ccc(F)cc3)CCN12 (racemic)
- CC50 at 120 h [1]: 16 µM
- EC50 [2]: > 20 µM

Structure (SMILES): O=C(Cc1ccc(F)cc1)N1CCN2C(=O)c3ccccc3C12c1ccc(Cl)cc1 (racemic)
- CC50 at 120 h [1]: > 20 µM
- EC50 [2]: 0.97 µM

Structure (SMILES): O=C(c1ccc(Cl)cc1)N1CCN2C(=O)c3ccccc3C12c1ccc(Cl)cc1 (racemic)
- CC50 at 120 h [1]: 17 µM
- EC50 [2]: 3.7 µM

Structure (SMILES): O=C(Nc1ccccc1)N1CCN2C(=O)c3ccccc3C12c1ccc(Cl)cc1 (racemic)
- CC50 at 120 h [1]: > 20 µM
- EC50 [2]: 7.1 µM

Structure (SMILES): COc1ccc(NC(=O)N2CCN3C(=O)c4ccccc4C23c2ccc(Cl)cc2)cc1 (racemic)
- CC50 at 120 h [1]: > 20 µM
- EC50 [2]: 1.6 µM

Structure (SMILES): O=C(NCc1ccccc1)N1CCN2C(=O)c3ccccc3C12c1ccc(Cl)cc1 (racemic)
- CC50 at 120 h [1]: > 20 µM
- EC50 [2]: 0.73 µM

Structure (SMILES): O=C(NCc1ccc(F)cc1)N1CCN2C(=O)c3ccccc3C12c1ccc(Cl)cc1 (racemic)
- CC50 at 120 h [1]: 10 µM
- EC50 [2]: 0.6 µM

Structure (SMILES): O=C(c1cccc(Cl)n1)N1CCN2C(=O)c3ccccc3C12c1ccc(Cl)cc1 (racemic)
- CC50 at 120 h [1]: > 17 µM
- EC50 [2]: 0.47 µM

Structure (SMILES): O=C(c1ccco1)N1CCN2C(=O)c3ccccc3C12c1ccc(Cl)cc1 (racemic)
- CC50 at 120 h [1]: 12 µM
- EC50 [2]: 0.26 µM

Structure (SMILES): CC(=O)N1CCN2C(=O)c3ccccc3C12c1ccc(Cl)cc1 (racemic)
- CC50 at 120 h [1]: > 20 µM
- EC50 [2]: 1.2 µM

Structure (SMILES): CCC(=O)N1CCN2C(=O)c3ccccc3C12c1ccc(Cl)cc1 (racemic)
- CC50 at 120 h [1]: > 20 µM
- EC50 [2]: 1 µM

Structure (SMILES): CC(C)CC(=O)N1CCN2C(=O)c3ccccc3C12c1ccc(Cl)cc1 (racemic)
- CC50 at 120 h [1]: > 20 µM
- EC50 [2]: 0.74 µM

Structure (SMILES): O=C1c2ccccc2C2(c3ccc(Cl)cc3)N1CCN2C(=O)C1CC1 (racemic)
- CC50 at 120 h [1]: > 21 µM
- EC50 [2]: 4.9 µM

Structure (SMILES): COCC(=O)N1CCN2C(=O)c3ccccc3C12c1ccc(Cl)cc1 (racemic)
- CC50 at 120 h [1]: > 21 µM
- EC50 [2]: 2.7 µM

Structure (SMILES): N#CCC(=O)N1CCN2C(=O)c3ccccc3C12c1ccc(Cl)cc1 (racemic)
- CC50 at 120 h [1]: > 21 µM
- EC50 [2]: 4.5 µM

Structure (SMILES): O=C(CC1CCCCC1)N1CCN2C(=O)c3ccccc3C12c1ccc(Cl)cc1 (racemic)
- CC50 at 120 h [1]: 14 µM
- EC50 [2]: 4.5 µM

Structure (SMILES): O=C(c1ccc(F)cc1)N1CCN2C(=O)c3ncccc3C12c1ccc(Cl)cc1 (racemic)
- CC50 at 120 h [1]: > 20 µM
- EC50 [2]: 0.88 µM

Structure (SMILES): O=C(c1ccc(F)cc1)N1CCN2C(=O)c3cccnc3C12c1ccc(Cl)cc1 (racemic)
- CC50 at 120 h [1]: > 20 µM
- EC50 [2]: 1.2 µM

Structure (SMILES): O=C(c1ccc(F)cc1)N1CCN2C(=O)c3nccnc3C12c1ccc(Cl)cc1 (racemic)
- CC50 at 120 h [1]: > 18 µM
- EC50 [2]: > 18 µM

Structure (SMILES): O=C(c1ccc(F)cc1)N1CCN2C(=O)c3cnccc3C12c1ccc(Cl)cc1 (racemic)
- CC50 at 120 h [1]: > 18 µM
- EC50 [2]: 2.7 µM

Structure (SMILES): O=C(c1ccc(F)cc1)N1CCN2C(=O)c3ccncc3C12c1ccc(Cl)cc1 (racemic)
- Vd [3]: 6 L/kg
- CC50 at 120 h [1]: > 49 µM
- chromatographic logD [4]: 2.8
- EC50 [2]: 0.23 µM
- EC50 [5]: 0.22 µM
- solubility kinetic [6]: 12.5 µg/mL (≈ 30.6 µM)
- EC50 [7]: 0.68 µM
- half-life [8]: > 24 h
- bioavailability [9]: 28%
- half-life [10]: > 24 h
- Cmax [11]: 6.3 µM
- solubility kinetic [12]: 25 µg/mL (≈ 61.3 µM)
- clearance [13]: 2.7 mL/min/kg
- fold change (FC) [14]: <10
- fraction unbound [15]: 0.27
